From ChEMBL document CHEMBL1135766, “Synthesis of conformationally constrained analogues of linezolid: structure-activity relationship (SAR) studies on selected novel tricyclic oxazolidinones” (2002) come the findings set out here.

For assay [1], the system named is Enterococcus faecalis. The experiment in a line: In vitro antibacterial activity against Enterococcus faecalis ATCC 29212 (E. f. 034) vancomycin sensitive. Type of assay: functional. A digest of the protocol:
(§1)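 Broth microdilution MIC per NCCLS guidelines in Mueller Hinton medium. Doubling dilutions from 256 to 1 μg/mL, inoculum (1–5) × 10⁵ CFU/mL, incubated overnight in ambient air at 35 °C. MIC is the lowest concentration giving complete growth inhibition. Linezolid and vancomycin served as controls.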

The subject of assay [2] is Staphylococcus aureus. Put plainly: In vitro antibacterial activity against Staphylococcus aureus ATCC 49951 (S. a. 213). The assay is classed as functional. A digest of the protocol: as §1
Another assay deals with Enterococcus faecium. The experiment in a line: In vitro antibacterial activity against Enterococcus faecium ATCC 12202 (E.fm 154) vancomycin resistant. The assay is classed as functional, enterococcus fecium. In a few lines:
as §1

For assay [3], the system named is Staphylococcus aureus. Put plainly: In vitro antibacterial activity against methicillin resistant Staphylococcus aureus ATCC 33591 (S. a. 019). The assay is classed as functional. A digest of the protocol: as §1
In assay [4] the test system is Staphylococcus aureus. The experiment in a line: In vitro antibacterial activity against Staphylococcus aureus ATCC 29213 (S. a. 035). Type of assay: functional. In a few lines: (§2)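 Broth microdilution per NCCLS guidelines in Mueller Hinton medium. Doubling dilutions 256–1 μg/mL; inoculum (1–5) × 10⁵ CFU/mL; plates incubated overnight at 35 °C in ambient air. MIC read as the lowest concentration giving complete growth inhibition. Linezolid and vancomycin served as controls.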

Assay [5] concerns Enterococcus faecalis. Put plainly: In vitro antibacterial activity against Enterococcus faecalis NCTC 12201 (E. f. 153) vancomycin resistant. The assay is classed as functional. In a few lines:
as §1

Assay [6] has as its system Enterococcus faecalis. Put plainly: In vitro antibacterial activity against Enterococcus faecalis ATCC 29212 (E. f. 153) vancomycin sensitive. Type of assay: functional. A digest of the protocol:
as §2

Converted amounts (≈) assume the structure as drawn.

Broadly, the MIC is the lowest concentration found to suppress growth.

Regarding `N=C(S)NC[C@H]1CN(c2cc(F)c3c(c2)OC[C@@H]2CCCN32)C(=O)O1`, the MIC in the assay on Enterococcus faecalis [1] stood at 1 µg/mL (≈ 2.73 µM); in the assay with Staphylococcus aureus [2] it was 0.5 µg/mL (≈ 1.36 µM); against Enterococcus faecium, 1 µg/mL (≈ 2.73 µM); in the assay on Staphylococcus aureus [3], 0.5 µg/mL (≈ 1.36 µM); against Staphylococcus aureus [4] it was 0.5 µg/mL (≈ 1.36 µM); with Enterococcus faecalis [5], 1 µg/mL (≈ 2.73 µM).
As for `O=C(NC[C@H]1CN(c2ccc3c(c2)OC[C@@H]2CCCN32)C(=O)O1)C(F)F`, the MIC against Enterococcus faecalis [1] turned out to be 4 µg/mL (≈ 10.9 µM); in the assay on Enterococcus faecalis [6] it was 4 µg/mL (≈ 10.9 µM); in the assay with Enterococcus faecium, 4 µg/mL (≈ 10.9 µM); against Staphylococcus aureus [3], 2 µg/mL (≈ 5.44 µM); against Staphylococcus aureus [4], 4 µg/mL (≈ 10.9 µM).
Consider `CCCCO/C(S)=N\C[C@H]1CN(c2cc(F)c3c(c2)OC[C@@H]2CCCN32)C(=O)O1`, for which the MIC with Enterococcus faecalis [1], in the assay with Enterococcus faecalis [6], in the assay with Staphylococcus aureus [2], with Enterococcus faecium, against Staphylococcus aureus [3] and against Staphylococcus aureus [4] was above 32 µg/mL throughout.
For the molecule `CC(C)O/C(S)=N\C[C@H]1CN(c2cc(F)c3c(c2)OC[C@@H]2CCCN32)C(=O)O1`, the MIC in the assay with Enterococcus faecalis [1], against Enterococcus faecalis [6], with Staphylococcus aureus [2], with Enterococcus faecium, with Staphylococcus aureus [3] and in the assay with Staphylococcus aureus [4] was 8 µg/mL (≈ 19.5 µM) throughout.
With `C=CC(=O)NC[C@H]1CN(c2ccc3c(c2)OC[C@@H]2CCCN32)C(=O)O1`, the MIC turned out to be 8 µg/mL (≈ 23.3 µM) in the assay on Enterococcus faecalis [1]; 8 µg/mL (≈ 23.3 µM) in the assay with Enterococcus faecium; 4 µg/mL (≈ 11.6 µM) in the assay with Staphylococcus aureus [3]; 8 µg/mL (≈ 23.3 µM) with Staphylococcus aureus [4]; 8 µg/mL (≈ 23.3 µM) against Enterococcus faecalis [5].
In the case of `O=C(CC(F)(F)F)NC[C@H]1CN(c2cc(F)c3c(c2)OC[C@@H]2CCCN32)C(=O)O1`, the MIC against Enterococcus faecalis [1] turned out to be 4 µg/mL (≈ 9.58 µM); against Staphylococcus aureus [2], 8 µg/mL (≈ 19.2 µM); against Enterococcus faecium, 4 µg/mL (≈ 9.58 µM); against Staphylococcus aureus [3], 4 µg/mL (≈ 9.58 µM); with Staphylococcus aureus [4], 8 µg/mL (≈ 19.2 µM); in the assay on Enterococcus faecalis [5], 4 µg/mL (≈ 9.58 µM).
In the case of `O=C1O[C@@H](C/N=C(/S)N2CCSCC2)CN1c1cc(F)c2c(c1)OC[C@@H]1CCCN21`, the MIC against Enterococcus faecalis [1], with Staphylococcus aureus [2], with Enterococcus faecium, with Staphylococcus aureus [3], against Staphylococcus aureus [4] and with Enterococcus faecalis [5] was 16 µg/mL (≈ 35.4 µM) in each case.
In the case of `O=C(CCl)NC[C@H]1CN(c2ccc3c(c2)OC[C@@H]2CCCN32)C(=O)O1`, the MIC was 4 µg/mL (≈ 10.9 µM) with Enterococcus faecalis [1]; 4 µg/mL (≈ 10.9 µM) with Enterococcus faecalis [6]; 8 µg/mL (≈ 21.9 µM) with Enterococcus faecium; 2 µg/mL (≈ 5.47 µM) in the assay on Staphylococcus aureus [3]; 4 µg/mL (≈ 10.9 µM) in the assay with Staphylococcus aureus [4].
On to `O=C(NC[C@H]1CN(c2ccc3c(c2)OC[C@@H]2CCCN32)C(=O)O1)C(Cl)Cl`, for which the minimal inhibitory concentration (MIC) came out at 8 µg/mL (≈ 20 µM) against Enterococcus faecalis [1]; 8 µg/mL (≈ 20 µM) with Enterococcus faecalis [6]; 8 µg/mL (≈ 20 µM) against Enterococcus faecium; 4 µg/mL (≈ 9.99 µM) in the assay with Staphylococcus aureus [3]; 4 µg/mL (≈ 9.99 µM) against Staphylococcus aureus [4].
On to `CCCCC(=O)NC[C@H]1CN(c2cc(F)c3c(c2)OC[C@@H]2CCCN32)C(=O)O1`, for which the MIC against Enterococcus faecalis [1] came out at 16 µg/mL (≈ 40.9 µM); with Staphylococcus aureus [2], 16 µg/mL (≈ 40.9 µM); in the assay on Enterococcus faecium it was 32 µg/mL (≈ 81.7 µM); against Staphylococcus aureus [3], 8 µg/mL (≈ 20.4 µM); against Staphylococcus aureus [4], 16 µg/mL (≈ 40.9 µM); in the assay on Enterococcus faecalis [5], 16 µg/mL (≈ 40.9 µM).
For `O=CNC[C@H]1CN(c2cc(F)c3c(c2)OC[C@@H]2CCCN32)C(=O)O1`, the MIC against Enterococcus faecalis [1] stood at 4 µg/mL (≈ 11.9 µM); in the assay on Staphylococcus aureus [2], 4 µg/mL (≈ 11.9 µM); in the assay on Enterococcus faecium it was 8 µg/mL (≈ 23.9 µM); against Staphylococcus aureus [3], 4 µg/mL (≈ 11.9 µM); in the assay on Staphylococcus aureus [4], 8 µg/mL (≈ 23.9 µM); in the assay on Enterococcus faecalis [5], 4 µg/mL (≈ 11.9 µM).
For the molecule `C/N=C(\S)NC[C@H]1CN(c2cc(F)c3c(c2)OC[C@@H]2CCCN32)C(=O)O1`, the MIC with Enterococcus faecalis [1] worked out at 2 µg/mL (≈ 5.26 µM); against Staphylococcus aureus [2], 4 µg/mL (≈ 10.5 µM); against Enterococcus faecium it was 4 µg/mL (≈ 10.5 µM); with Staphylococcus aureus [3], 2 µg/mL (≈ 5.26 µM); against Staphylococcus aureus [4], 4 µg/mL (≈ 10.5 µM); in the assay with Enterococcus faecalis [5], 4 µg/mL (≈ 10.5 µM).
With `O=C1O[C@@H](C/N=C(/S)N2CCOCC2)CN1c1cc(F)c2c(c1)OC[C@@H]1CCCN21`, the MIC against Enterococcus faecalis [1], with Staphylococcus aureus [2], in the assay with Enterococcus faecium, against Staphylococcus aureus [3], in the assay on Staphylococcus aureus [4] and against Enterococcus faecalis [5] was 16 µg/mL (≈ 36.7 µM) in each case.
`O=CNC[C@H]1CN(c2ccc3c(c2)OC[C@@H]2CCCN32)C(=O)O1`: the MIC with Enterococcus faecalis [1] is 16 µg/mL (≈ 50.4 µM); against Enterococcus faecium, 16 µg/mL (≈ 50.4 µM); in the assay on Staphylococcus aureus [3] it was 4 µg/mL (≈ 12.6 µM); against Staphylococcus aureus [4], 8 µg/mL (≈ 25.2 µM); with Enterococcus faecalis [5], 16 µg/mL (≈ 50.4 µM).
As to `CC(C)C(=O)NC[C@H]1CN(c2ccc3c(c2)OC[C@@H]2CCCN32)C(=O)O1`, the MIC in the assay on Enterococcus faecalis [1] is 32 µg/mL (≈ 89 µM); against Enterococcus faecium, 32 µg/mL (≈ 89 µM); with Staphylococcus aureus [3] it was 8 µg/mL (≈ 22.3 µM); in the assay on Staphylococcus aureus [4], 16 µg/mL (≈ 44.5 µM); against Enterococcus faecalis [5] it was 32 µg/mL (≈ 89 µM).
Regarding `CCOC(=O)NC[C@H]1CN(c2cc(F)c3c(c2)OC[C@@H]2CCCN32)C(=O)O1`, the MIC against Enterococcus faecalis [1], against Staphylococcus aureus [2], against Enterococcus faecium, against Staphylococcus aureus [3], in the assay with Staphylococcus aureus [4] and in the assay on Enterococcus faecalis [5] was 8 µg/mL (≈ 21.1 µM) each time.
With `CCCCCC(=O)NC[C@H]1CN(c2cc(F)c3c(c2)OC[C@@H]2CCCN32)C(=O)O1`, the MIC in the assay with Enterococcus faecalis [1] was determined as 32 µg/mL (≈ 78.9 µM); in the assay on Staphylococcus aureus [2], 32 µg/mL (≈ 78.9 µM); with Enterococcus faecium, 32 µg/mL (≈ 78.9 µM); in the assay on Staphylococcus aureus [3] it was 16 µg/mL (≈ 39.5 µM); against Staphylococcus aureus [4] it was 32 µg/mL (≈ 78.9 µM); against Enterococcus faecalis [5], 32 µg/mL (≈ 78.9 µM).
As to `O=C(CCl)NC[C@H]1CN(c2cc(F)c3c(c2)OC[C@@H]2CCCN32)C(=O)O1`, the MIC against Enterococcus faecalis [1] is 2 µg/mL (≈ 5.21 µM); against Enterococcus faecalis [6], 2 µg/mL (≈ 5.21 µM); with Enterococcus faecium, 2 µg/mL (≈ 5.21 µM); with Staphylococcus aureus [3] it was 1 µg/mL (≈ 2.61 µM); in the assay with Staphylococcus aureus [4], 1 µg/mL (≈ 2.61 µM).
On to `CCCCCCC(=O)NC[C@H]1CN(c2cc(F)c3c(c2)OC[C@@H]2CCCN32)C(=O)O1`, for which the MIC in the assay with Enterococcus faecalis [1], in the assay with Staphylococcus aureus [2], with Enterococcus faecium, in the assay on Staphylococcus aureus [3], in the assay on Staphylococcus aureus [4] and against Enterococcus faecalis [5] was 32 µg/mL (≈ 76.3 µM) each time.
As for `CC(C)C(=O)NC[C@H]1CN(c2cc(F)c3c(c2)OC[C@@H]2CCCN32)C(=O)O1`, the MIC stood at 16 µg/mL (≈ 42.4 µM) against Enterococcus faecalis [1]; 8 µg/mL (≈ 21.2 µM) in the assay on Staphylococcus aureus [2]; 16 µg/mL (≈ 42.4 µM) in the assay with Enterococcus faecium; 8 µg/mL (≈ 21.2 µM) against Staphylococcus aureus [3]; 8 µg/mL (≈ 21.2 µM) with Staphylococcus aureus [4]; 16 µg/mL (≈ 42.4 µM) in the assay with Enterococcus faecalis [5].
`O=C1O[C@@H](C/N=C(/S)N2CCCC2)CN1c1cc(F)c2c(c1)OC[C@@H]1CCCN21`: the MIC against Enterococcus faecalis [1], against Staphylococcus aureus [2], against Enterococcus faecium, in the assay with Staphylococcus aureus [3], with Staphylococcus aureus [4] and against Enterococcus faecalis [5] was 32 µg/mL (≈ 76.1 µM) in each case.
In the case of `CC(=O)NC[C@H]1CN(c2ccc3c(c2)OC[C@@H]2CCCN32)C(=O)O1`, the MIC turned out to be 16 µg/mL (≈ 48.3 µM) in the assay with Enterococcus faecalis [1]; 4 µg/mL (≈ 12.1 µM) in the assay on Staphylococcus aureus [2]; 16 µg/mL (≈ 48.3 µM) in the assay on Enterococcus faecium; 4 µg/mL (≈ 12.1 µM) against Staphylococcus aureus [3]; 8 µg/mL (≈ 24.1 µM) against Staphylococcus aureus [4]; 16 µg/mL (≈ 48.3 µM) with Enterococcus faecalis [5].
Consider `CCCC(=O)NC[C@H]1CN(c2cc(F)c3c(c2)OC[C@@H]2CCCN32)C(=O)O1`, for which the MIC with Enterococcus faecalis [1], against Staphylococcus aureus [2], in the assay with Enterococcus faecium, against Staphylococcus aureus [3], against Staphylococcus aureus [4] and with Enterococcus faecalis [5] was 4 µg/mL (≈ 10.6 µM) in each case.
With `CCCC/C(S)=N\C[C@H]1CN(c2cc(F)c3c(c2)OC[C@@H]2CCCN32)C(=O)O1`, the MIC was determined as 2 µg/mL (≈ 4.91 µM) with Enterococcus faecalis [1]; 2 µg/mL (≈ 4.91 µM) against Staphylococcus aureus [2]; 2 µg/mL (≈ 4.91 µM) against Enterococcus faecium; 2 µg/mL (≈ 4.91 µM) against Staphylococcus aureus [3]; 4 µg/mL (≈ 9.82 µM) in the assay on Staphylococcus aureus [4]; 2 µg/mL (≈ 4.91 µM) in the assay on Enterococcus faecalis [5].
